Assay results from ChEMBL document CHEMBL1154367, “Novel 4-N-substituted aryl but-3-ene-1,2-dione derivatives of piperazinyloxazolidinones as antibacterial agents” (2009).
≈ marks a conversion by molar mass, not a printed value. Calls of active or inactive are those of the source. No cut-off for these calls is given here.

Assays:
Staphylococcus aureus [1] = test: Antibacterial activity against methicillin-resistant Staphylococcus aureus ATCC 70069 after 24 hrs by agar dilution method; type: functional; conditions: ATCC 70069, 24 h
Bacillus cereus = test: Antibacterial activity against Bacillus cereus MTCC 430 after 24 hrs by agar dilution method; type: functional; conditions: MTCC 430, 24 h
Method in brief: (§1)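 MIC by agar dilution with doubling dilutions in cation-adjusted Mueller Hinton agar, 50–0.019 range, incubated in air at 35 °C for 24 h. Strains pre-grown on nutrient agar at 37 °C for 24 h, then suspended in normal saline with 0.05% Tween 20 at about 1.0–2.0 × 10⁷ cells/mL, matched to 0.5 McFarland.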

Staphylococcus aureus [2] = test: Antibacterial activity against floxacin and methicillin-resistant Staphylococcus aureus ATCC 25923 after 24 hrs by agar dilution method; type: functional; conditions: ATCC 25923, 24 h
Staphylococcus aureus [3] = test: Antibacterial activity against methicillin and vancomycin-resistant Staphylococcus aureus ATCC 29213 after 24 hrs by agar dilution method; type: functional; conditions: ATCC 29213, 24 h
Enterococcus faecalis = test: Antibacterial activity against Enterococcus faecalis MTCC 439 after 24 hrs by agar dilution method; type: functional; conditions: MTCC 439, 24 h; method in brief: as §1
Streptococcus pyogenes = test: Antibacterial activity against Streptococcus pyogenes after 24 hrs by agar dilution method; type: functional; method in brief: as §1
Escherichia coli = test: Antibacterial activity against Escherichia coli after 24 hrs by agar dilution method; type: functional, organism-based; method in brief: as §1
Klebsiella pneumoniae = test: Antibacterial activity against Klebsiella pneumoniae after 24 hrs by agar dilution method; type: functional, organism-based; method in brief: as §1
Pseudomonas aeruginosa = test: Antibacterial activity against Pseudomonas aeruginosa after 24 hrs by agar dilution method; type: functional, organism-based; method in brief: as §1

Q: What does the source list for `CC(=O)NC[C@H]1CN(c2ccc(N3CCN(C(=O)C(=O)/C=C/c4ccc(Cl)cc4)CC3)c(F)c2)C(=O)O1`?
A: MIC (Staphylococcus aureus [1]): 0.78 µg/mL (≈ 1.47 µM); MIC (Bacillus cereus): 0.39 µg/mL (≈ 0.737 µM); MIC (Staphylococcus aureus [2]): 0.78 µg/mL (≈ 1.47 µM); MIC (Staphylococcus aureus [3]): 0.78 µg/mL (≈ 1.47 µM); MIC (Enterococcus faecalis): 0.78 µg/mL (≈ 1.47 µM); MIC (Streptococcus pyogenes): 0.39 µg/mL (≈ 0.737 µM); Activity (Escherichia coli): inactive; Activity (Klebsiella pneumoniae): inactive; Activity (Pseudomonas aeruginosa): inactive

Q: What does the source list for `CC(=O)NC[C@H]1CN(c2ccc(N3CCN(C(=O)C(=O)/C=C/c4ccco4)CC3)c(F)c2)C(=O)O1`?
A: MIC (Staphylococcus aureus [1]): 1.56 µg/mL (≈ 3.22 µM); MIC (Bacillus cereus): 0.78 µg/mL (≈ 1.61 µM); MIC (Staphylococcus aureus [2]): 0.39 µg/mL (≈ 0.805 µM); MIC (Staphylococcus aureus [3]): 3.12 µg/mL (≈ 6.44 µM); MIC (Enterococcus faecalis): 0.78 µg/mL (≈ 1.61 µM); MIC (Streptococcus pyogenes): 0.78 µg/mL (≈ 1.61 µM); Activity (Escherichia coli): inactive; Activity (Klebsiella pneumoniae): inactive; Activity (Pseudomonas aeruginosa): inactive

Q: How did the MIC (Staphylococcus aureus [1]) turn out when `CC(=O)NC[C@H]1CN(c2ccc(N3CCN(C(=O)C(=O)/C=C/c4ccc(F)cc4)CC3)c(F)c2)C(=O)O1` was run?
A: Its MIC is 0.78 µg/mL (≈ 1.52 µM).

Q: What about the MIC (Bacillus cereus) of the same compound?
A: Its MIC is 0.39 µg/mL (≈ 0.761 µM).

Q: What about the MIC (Staphylococcus aureus [2]) of the same compound?
A: Its MIC is 0.78 µg/mL (≈ 1.52 µM).

Q: And the MIC (Staphylococcus aureus [3])?
A: Its MIC is 1.56 µg/mL (≈ 3.04 µM).

Q: What about the MIC (Enterococcus faecalis) of the same compound?
A: Its MIC is 0.78 µg/mL (≈ 1.52 µM).

Q: And the MIC (Streptococcus pyogenes)?
A: The MIC was 0.39 µg/mL (≈ 0.761 µM).

Q: What about the Activity (Escherichia coli) of the same compound?
A: The Activity was “inactive”.

Q: And the Activity (Klebsiella pneumoniae)?
A: Its Activity is “inactive”.

Q: And the Activity (Pseudomonas aeruginosa)?
A: The Activity was “inactive”.

Q: Which results are given for `CC(=O)NC[C@H]1CN(c2ccc(N3CCN(C(=O)C(=O)/C=C/c4cccs4)CC3)c(F)c2)C(=O)O1`?
A: MIC (Staphylococcus aureus [1]): 0.78 µg/mL (≈ 1.56 µM); MIC (Bacillus cereus): 0.39 µg/mL (≈ 0.779 µM); MIC (Staphylococcus aureus [2]): 0.39 µg/mL (≈ 0.779 µM); MIC (Staphylococcus aureus [3]): 1.56 µg/mL (≈ 3.12 µM); MIC (Enterococcus faecalis): 0.78 µg/mL (≈ 1.56 µM); MIC (Streptococcus pyogenes): 0.39 µg/mL (≈ 0.779 µM); Activity (Escherichia coli): inactive; Activity (Klebsiella pneumoniae): inactive; Activity (Pseudomonas aeruginosa): inactive

Q: With `CC(=O)NC[C@H]1CN(c2ccc(N3CCN(C(=O)C(=O)/C=C/c4ccc(F)c(F)c4)CC3)c(F)c2)C(=O)O1` as the compound, how does the MIC (Staphylococcus aureus [1]) read?
A: The MIC was 1.56 µg/mL (≈ 2.94 µM).

Q: And the MIC (Bacillus cereus)?
A: The MIC was 0.39 µg/mL (≈ 0.735 µM).

Q: What about the MIC (Staphylococcus aureus [2]) of the same compound?
A: The MIC was 0.78 µg/mL (≈ 1.47 µM).

Q: What about the MIC (Staphylococcus aureus [3]) of the same compound?
A: Its MIC is 3.12 µg/mL (≈ 5.88 µM).

Q: What about the MIC (Enterococcus faecalis) of the same compound?
A: Its MIC is 0.78 µg/mL (≈ 1.47 µM).

Q: And the MIC (Streptococcus pyogenes)?
A: The MIC was 0.78 µg/mL (≈ 1.47 µM).

Q: And the Activity (Escherichia coli)?
A: Its Activity is “inactive”.

Q: What about the Activity (Klebsiella pneumoniae) of the same compound?
A: Its Activity is “inactive”.

Q: What about the Activity (Pseudomonas aeruginosa) of the same compound?
A: The Activity was “inactive”.

Q: Which results are given for `CC(=O)NC[C@H]1CN(c2ccc(N3CCN(C(=O)C(=O)/C=C/c4ccc(Cl)c(Cl)c4Cl)CC3)c(F)c2)C(=O)O1`?
A: MIC (Staphylococcus aureus [1]): > 50 µg/mL; MIC (Bacillus cereus): > 50 µg/mL; MIC (Staphylococcus aureus [2]): > 50 µg/mL; MIC (Staphylococcus aureus [3]): > 50 µg/mL; MIC (Enterococcus faecalis): > 50 µg/mL; MIC (Streptococcus pyogenes): > 50 µg/mL; Activity (Escherichia coli): inactive; Activity (Klebsiella pneumoniae): inactive; Activity (Pseudomonas aeruginosa): inactive

Q: Which results are given for `CC(=O)NC[C@H]1CN(c2ccc(N3CCN(C(=O)C(=O)/C=C/c4ccsc4)CC3)c(F)c2)C(=O)O1`?
A: MIC (Staphylococcus aureus [1]): 0.78 µg/mL (≈ 1.56 µM); MIC (Bacillus cereus): 0.78 µg/mL (≈ 1.56 µM); MIC (Staphylococcus aureus [2]): 0.78 µg/mL (≈ 1.56 µM); MIC (Staphylococcus aureus [3]): 1.56 µg/mL (≈ 3.12 µM); MIC (Enterococcus faecalis): 0.78 µg/mL (≈ 1.56 µM); MIC (Streptococcus pyogenes): 0.39 µg/mL (≈ 0.779 µM); Activity (Escherichia coli): inactive; Activity (Klebsiella pneumoniae): inactive; Activity (Pseudomonas aeruginosa): inactive

Q: Which results are given for `CC(=O)NC[C@H]1CN(c2ccc(N3CCN(C(=O)C(=O)/C=C/c4ccc(C)cc4)CC3)c(F)c2)C(=O)O1`?
A: MIC (Staphylococcus aureus [1]): 0.19 µg/mL (≈ 0.374 µM); MIC (Bacillus cereus): 0.19 µg/mL (≈ 0.374 µM); MIC (Staphylococcus aureus [2]): 0.19 µg/mL (≈ 0.374 µM); MIC (Staphylococcus aureus [3]): 0.39 µg/mL (≈ 0.767 µM); MIC (Enterococcus faecalis): 0.04 µg/mL (≈ 0.0787 µM); MIC (Streptococcus pyogenes): 0.09 µg/mL (≈ 0.177 µM); Activity (Escherichia coli): inactive; Activity (Klebsiella pneumoniae): inactive; Activity (Pseudomonas aeruginosa): inactive

Q: With `CN[C@H](CC(C)C)C(=O)N[C@H]1C(=O)N[C@@H](CC(N)=O)C(=O)N[C@H]2C(=O)N[C@H]3C(=O)N[C@H](C(=O)N[C@H](C(=O)O)c4cc(O)cc(O)c4-c4cc3ccc4O)[C@H](O)c3ccc(c(Cl)c3)Oc3cc2cc(c3O[C@@H]2O[C@H](CO)[C@@H](O)[C@H](O)[C@H]2O[C@H]2C[C@](C)(N)[C@H](O)[C@H](C)O2)Oc2ccc(cc2Cl)[C@H]1O` [VANCOMYCIN] as the compound, how does the MIC (Staphylococcus aureus [1]) read?
A: The MIC was 6.25 µg/mL (≈ 4.31 µM).

Q: And the MIC (Bacillus cereus)?
A: The MIC was 0.19 µg/mL (≈ 0.131 µM).

Q: And the MIC (Staphylococcus aureus [2])?
A: Its MIC is 0.39 µg/mL (≈ 0.269 µM).

Q: And the MIC (Staphylococcus aureus [3])?
A: Its MIC is 1.56 µg/mL (≈ 1.08 µM).

Q: And the MIC (Enterococcus faecalis)?
A: The MIC was 0.78 µg/mL (≈ 0.538 µM).

Q: What about the MIC (Streptococcus pyogenes) of the same compound?
A: Its MIC is 0.39 µg/mL (≈ 0.269 µM).

Q: Which results are given for `CC(=O)NC[C@H]1CN(c2ccc(N3CCOCC3)c(F)c2)C(=O)O1` [LINEZOLID]?
A: MIC (Staphylococcus aureus [1]): 1.56 µg/mL (≈ 4.62 µM); MIC (Bacillus cereus): 0.78 µg/mL (≈ 2.31 µM); MIC (Staphylococcus aureus [2]): 1.56 µg/mL (≈ 4.62 µM); MIC (Staphylococcus aureus [3]): 3.12 µg/mL (≈ 9.25 µM); MIC (Enterococcus faecalis): 3.12 µg/mL (≈ 9.25 µM); MIC (Streptococcus pyogenes): 1.56 µg/mL (≈ 4.62 µM)

Q: Which MIC (Staphylococcus aureus [1]) does the source give for `CC(=O)NC[C@H]1CN(c2ccc(N3CCN(C(=O)C(=O)/C=C/c4ccccc4)CC3)c(F)c2)C(=O)O1` here?
A: Its MIC is 0.39 µg/mL (≈ 0.789 µM).

Q: What about the MIC (Bacillus cereus) of the same compound?
A: The MIC was 0.39 µg/mL (≈ 0.789 µM).

Q: What about the MIC (Staphylococcus aureus [2]) of the same compound?
A: Its MIC is 0.78 µg/mL (≈ 1.58 µM).

Q: And the MIC (Staphylococcus aureus [3])?
A: The MIC was 0.78 µg/mL (≈ 1.58 µM).

Q: What about the MIC (Enterococcus faecalis) of the same compound?
A: The MIC was 0.78 µg/mL (≈ 1.58 µM).

Q: And the MIC (Streptococcus pyogenes)?
A: The MIC was 0.39 µg/mL (≈ 0.789 µM).

Q: What about the Activity (Escherichia coli) of the same compound?
A: The Activity was “inactive”.

Q: What about the Activity (Klebsiella pneumoniae) of the same compound?
A: The Activity was “inactive”.

Q: What about the Activity (Pseudomonas aeruginosa) of the same compound?
A: The Activity was “inactive”.

Q: With `CC(=O)NC[C@H]1CN(c2ccc(N3CCN(C(=O)C(=O)/C=C/c4ccc(C(F)(F)F)cc4)CC3)c(F)c2)C(=O)O1` as the compound, how does the MIC (Staphylococcus aureus [1]) read?
A: The MIC was 0.78 µg/mL (≈ 1.39 µM).

Q: And the MIC (Bacillus cereus)?
A: The MIC was 1.56 µg/mL (≈ 2.77 µM).

Q: And the MIC (Staphylococcus aureus [2])?
A: The MIC was 0.78 µg/mL (≈ 1.39 µM).

Q: What about the MIC (Staphylococcus aureus [3]) of the same compound?
A: The MIC was 1.56 µg/mL (≈ 2.77 µM).

Q: And the MIC (Enterococcus faecalis)?
A: Its MIC is 0.19 µg/mL (≈ 0.338 µM).

Q: And the MIC (Streptococcus pyogenes)?
A: Its MIC is 0.19 µg/mL (≈ 0.338 µM).

Q: What about the Activity (Escherichia coli) of the same compound?
A: Its Activity is “inactive”.

Q: And the Activity (Klebsiella pneumoniae)?
A: The Activity was “inactive”.

Q: What about the Activity (Pseudomonas aeruginosa) of the same compound?
A: Its Activity is “inactive”.
